Ins promoter up: MIN6 insulin promoter up-regulation. MIN6 insulin promoter-GFP reporter, high-content imaging; stronger effect = higher value. z-score at 5 µM. actives 0.3% (n = 190,000);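 active = z-score above 3 at 5 µM with at least 500 cells counted in the well; inconclusive = wells under 500 cells, flagged as cytotoxic or low count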
Rad51 HR inh: Rad51 (human) homologous recombination inhibition | actives 0.085% (n = 200,000) | Q06609 | inhibition, % at 10 µM | AID 1385 | hRad51 DNA strand exchange, fluorescence dequenching;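 active = inhibition above 40% at the single screening dose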;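 also: 0% = DMSO control wells and 100% = blanks with heterologous ssDNA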
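System: hRad51 filaments on single-stranded DNA; reagent: Fluorescein- and BHQ1-tagged 47-mer duplex; compound dosing: one concentration, 10 µM final; timing: filaments 15 min 37 °C, then compound 30 min; measured by: fluorescein emission 520 nm, excitation 485 nm; benchmarks: per-plate controls and blanks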
WT yeast gro inh: growth inhibition of WT yeast, mitochondrial fusion screen | mitochondrial fusion phenotypic screen, WT strain | inhibition, % at 10 µM | actives 2.1% (n = 190,000) | AID 1362; in the data active = inhibition above about 58%; tested in S. cerevisiae
Autophagy mod: modulators of autophagy; MEF GFP-LC3 puncta imaging; test concentration mostly 10 µM; calls only at 10 µM (by protocol); actives 0.98% (n = 190,000); AID 463193;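 active = percentage of spot-positive cells more than 3 SD above its plate mean, without a fluorescence outlier flag or 80% toxicity; inconclusive = no clear call, values can overlap the other calls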;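 also: spot-positive cell cutoff set from DMSO-treated cells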
KCC2 mod: modulates chloride dependent transport by human KCC2; Q9H2X9; KCC2 cells, thallium flux FluoZin-2 fluorescence; B-score of Tl+ flux slope (higher = more flux/activation; lower = inhibition) at 10 µM; actives 2.2% (n = 190,000);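 active = thallium flux slope and its plate-corrected score both differing from the plate sample mean at a set confidence after two filtering rounds, in either direction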;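 also: slope of fluorescence scaled to starting intensity during 10 to 20 s after thallium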
Target sequence (Q9H2X9 whole entry, looked up): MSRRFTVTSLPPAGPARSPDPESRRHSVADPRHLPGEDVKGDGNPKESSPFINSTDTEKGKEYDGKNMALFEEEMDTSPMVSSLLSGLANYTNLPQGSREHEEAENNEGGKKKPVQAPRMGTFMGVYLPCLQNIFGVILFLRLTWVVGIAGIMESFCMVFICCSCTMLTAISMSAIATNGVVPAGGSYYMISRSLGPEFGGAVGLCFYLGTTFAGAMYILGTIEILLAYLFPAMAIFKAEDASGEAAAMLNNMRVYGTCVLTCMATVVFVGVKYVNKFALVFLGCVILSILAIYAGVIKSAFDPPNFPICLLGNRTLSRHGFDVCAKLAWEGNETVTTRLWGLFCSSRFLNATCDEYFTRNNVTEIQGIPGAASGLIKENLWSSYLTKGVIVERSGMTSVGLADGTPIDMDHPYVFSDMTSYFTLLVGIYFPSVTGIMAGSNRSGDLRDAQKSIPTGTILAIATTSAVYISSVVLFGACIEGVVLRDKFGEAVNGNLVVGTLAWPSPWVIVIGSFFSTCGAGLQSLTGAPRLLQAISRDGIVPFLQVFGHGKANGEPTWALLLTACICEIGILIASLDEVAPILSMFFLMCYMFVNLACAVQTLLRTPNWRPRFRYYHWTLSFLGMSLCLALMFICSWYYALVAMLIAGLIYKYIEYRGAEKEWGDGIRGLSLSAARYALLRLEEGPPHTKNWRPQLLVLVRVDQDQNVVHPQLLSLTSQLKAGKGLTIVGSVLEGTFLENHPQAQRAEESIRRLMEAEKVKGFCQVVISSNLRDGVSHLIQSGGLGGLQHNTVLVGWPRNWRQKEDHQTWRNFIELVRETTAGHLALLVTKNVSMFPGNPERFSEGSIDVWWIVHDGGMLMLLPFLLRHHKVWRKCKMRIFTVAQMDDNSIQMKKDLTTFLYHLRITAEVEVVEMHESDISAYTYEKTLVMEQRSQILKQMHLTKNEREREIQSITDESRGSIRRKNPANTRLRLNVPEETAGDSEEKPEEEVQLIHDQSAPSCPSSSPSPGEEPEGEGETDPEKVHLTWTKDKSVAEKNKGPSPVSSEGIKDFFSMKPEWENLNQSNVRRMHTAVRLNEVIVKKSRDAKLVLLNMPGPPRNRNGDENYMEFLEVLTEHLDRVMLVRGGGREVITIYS
SKKanGAS inh: inhibitors of SKKanGAS S. pyogenes growth in kanamycin (SK-promoter or general growth effect); BacTiter-Glo, 6 h; AID 1662; actives 1.3% (n = 300,000); inhibition, % at 7.5 µM;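 active = mean replicate score, as percent of positive control median, at least 50; inconclusive = mean below 50 but one replicate at or above 50; inactive = mean and every replicate below 50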;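 also: strain carries kanamycin resistance gene driven by streptokinase promoter and grows in 40 µg/ml kanamycin; loss of luminescence reflects streptokinase promoter inhibition or plain growth inhibition; 0% = median of DMSO wells and 100% = positive control at its reference dose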
KCC2 sec1: KCC2 (human) modulation, secondary assay; normalised thallium flux (F/F0 slope) at 10 µM; actives 15% (n = 3,700); AID 1713; shares compounds with KCC2 mod; HEK293-KCC2, thallium flux, FluoZin2 fluorescence; stronger effect = higher value;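 active = thallium flux slope above the same plate's solvent-only control mean plus 3 SD; inconclusive = the two replicate wells disagree; inactive = no significant difference from solvent-only control wells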
KCC2 bumet counter: thallium flux persisting under bumetanide in KCC2 cells, counter-screen secondary assay. shares compounds with KCC2 mod. HEK293-KCC2 + bumetanide/ouabain, thallium flux FluoZin2; stronger effect = higher value. normalized thallium flux at 10 µM. actives 49% (n = 3,700). AID 1714;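 active = thallium entry rate above the same plate's blocked-transporter control wells by more than 3 SD; inconclusive = the two repeat wells disagree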;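 also: raw slope of fluorescence over initial fluorescence between 10 and 20 s after thallium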
KCC2 secondary2: KCC2 (human) modulation, second secondary assay; shares compounds with KCC2 mod; actives 23% (n = 3,700); normalized thallium flux at 10 µM; AID 1715; HEK293-KCC2, thallium flux FluoZin2 fluorescence; actives lie on both sides; F/F0 rise rate, 10–20 s post-thallium;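 active = thallium flux slope more than 3 SD above or below the plate's solvent-only control mean, mostly below; inconclusive = the two repeat wells disagreed; inactive = no significant shift from solvent-only controls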;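 also: raw slope with 0.1% DMSO as baseline and bumetanide as block control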
HEK293 Tl flux: acts in parental HEK cells, KCC2 counter-screen; shares compounds with KCC2 mod; thallium flux rate (normalised fluorescence) at 10 µM; AID 1716; HEK293 parental cells, thallium flux FluoZin2, ouabain; baseline-ratio fluorescence slope, 10–20 s after thallium; actives 46% (n = 3,700);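 active = thallium flux rate significantly above the same plate's solvent-only control wells, beyond their mean plus 3 SD; inconclusive = the two replicate wells gave conflicting results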
KCC2 retest ouab: confirmation of human KCC2 modulators with ouabain. shares compounds with KCC2 mod. HEK293-KCC2, thallium flux FluoZin2 fluorescence; bidirectional: low = inhibitor, high = activator. raw Tl+ flux slope (below DMSO = inhibition, above = activation) at 10 µM. actives 48% (n = 3,700). AID 1717;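 active = thallium flux slope beyond 3 SD from same-plate DMSO control mean in most replicates, usually higher, sometimes lower; inconclusive = repeat tests gave conflicting results; inactive = no significant difference from controls in most replicates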;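 also: slope of initial-normalized fluorescence between seconds 10 and 20 after thallium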
HEK counter2: parental HEK flux effect, counter-screen 2 | AID 1718 | thallium flux slope at 10 µM | shares compounds with KCC2 mod | actives 33% (n = 3,700) | HEK293 parental, thallium flux FluoZin-2 fluorescence slope;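 active = thallium flux slope above the same plate's solvent-control mean plus 3 SD in both duplicate wells; inconclusive = duplicate wells that disagreed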;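 also: run without ouabain in cells lacking the KCC2 cotransporter; slope of fluorescence scaled to its starting value between 10 and 20 s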
The depositor's hits bear a star; i = inactive; ? = inconclusive; nt = no result given; + = active, no number. This is a sample that favours compounds with a hit; in the whole collection about 4.2% have one here.

SMILES	Ins promoter up	Rad51 HR inh	WT yeast gro inh	Autophagy mod	KCC2 mod	SKKanGAS inh	KCC2 sec1	KCC2 bumet counter	KCC2 secondary2	HEK293 Tl flux	KCC2 retest ouab	HEK counter2
Cc1c(NC(=O)Nc2ccc3c(c2)OCO3)cccc1[N+](=O)[O-]	nt	nt	nt	nt	nt	-4	nt	nt	nt	nt	nt	nt
COc1cc(-c2c(C#N)c(N)nc(SCc3ccncc3)c2C#N)cc(OC)c1OC	-1.1	-6	5	i	nt	-1	0.0085	0.0065	0.029	0.0072	?	?
CCn1c(SCC(N)=O)nnc1-c1ccc(S(=O)(=O)N2CCN(C)CC2)cc1	0.22	-1	-4	i	3.7*	0	0.0094	0.0073	0.035	?	0.023	?
Cc1ccc(/C=C(\CCC(=O)O)c2nc3ccccc3s2)cc1[N+](=O)[O-]	-0.23	13	-39	i	-6.9*	-1	0.0057	0.0048	0.022*	0.0058*	0.01*	?
CCOc1cccc(/C=N/Nc2nc(N3CCCC3)nc(N3CCCC3)n2)c1O	-1.6	-7	nt	nt	-4.5*	8	0.01	0.0065	0.034	0.0074	0.021	0.011*
CCOc1ccc2c(c1)C(c1ccc(C)cc1)=NNC(c1ccc(OC)cc1)=N2	-0.32	-4	51	i	0.02	-4	nt	nt	nt	nt	nt	nt
CN(Cc1ccccc1)C(=S)NC(=O)c1ccccc1	-0.28	-6	24	i	65*	10	0.056*	0.16*	0.07*	0.085*	0.13*	0.036*
CCn1c(=O)cc(SCC(=O)NCC2CCCO2)c2ccccc21 (centres undefined)	1.3	-2	1	i	nt	-5	nt	nt	nt	nt	nt	nt
CC(=O)c1c(C)cc(C)c(CSc2nnc(-c3ccco3)o2)c1C	-0.97	2	-11	i	6*	3	0.0058	0.0041	?	?	0.018	0.0097
Cc1noc(C)c1CN1C(=O)NC2(CCc3ccccc3C2)C1=O (centres undefined)	nt	-7	15	i	0.12	-3	0.0097	0.0069	0.034	0.0074	0.022	0.01
O=C(COc1ncnc2scc(-c3ccccc3)c12)NCCN1C(=O)CSC1=O	0.16	5	-8	i	-1.9	2	nt	nt	nt	nt	nt	nt
CCOC(=O)SC1=N/C(=C\c2ccc(N(C)C)cc2)C(=O)S1	0.63	2	20	i	19*	-1	0.017*	0.021*	0.029	0.013*	0.028*	0.011*
CN1C(=O)C(=C2CCCCCC2)SC1=S	0.43	2	-10	i	nt	-8	nt	nt	nt	nt	nt	nt
Cc1nc([N+](=O)[O-])cn1CC(O)c1ccc(-c2ccccc2)cc1 (centres undefined)	-0.48	8	nt	nt	-0.99	-1	nt	nt	nt	nt	nt	nt
CCC(Oc1ccccc1)C(=O)Nc1ncc([N+](=O)[O-])s1 (centres undefined)	-0.19	0	46	i	-2.8*	9	0.0077	?	0.033	0.007	0.017*	0.011
O=[N+]([O-])c1ccc(O)c(/C=N/Nc2ccccn2)c1	-1.9	15	19	i	-0.017	-3	nt	nt	nt	nt	nt	nt
CCO[C@H]1OC(C(=O)NC2CC2)=C[C@@H](c2csc3ccccc23)[C@@H]1CCCO	0.29	-1	-8	i	-0.055	3	nt	nt	nt	nt	nt	nt
COCCN(C(=O)CSc1nc2ccccc2c(=O)n1C(C)COC)c1c(N)n(Cc2ccccc2)c(=O)[nH]c1=O (centres undefined)	0.66	-1	-2	i	1.6	-10	nt	nt	nt	nt	nt	nt
